Tests used:
Plasmodium berghei [1] = test: Antimalarial activity against Plasmodium berghei infected in Swiss Webster mouse assessed as mouse survival rate at 0.3 mg/kg administered once daily via oral gavage for 4 consecutive days beginning 1 hr after infection measured on day 5 post infection relative to control; format: functional
Outline: (§1)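 Mice given an intraperitoneal injection of P. berghei-infected erythrocytes taken from a previously infected animal. Oral dosing once daily for 4 consecutive days, starting 1 h after infection. Vehicle: polyethylene glycol 300/propylene glycol/water (weight ratio 55/25/20). Percent survival recorded daily from day 4 to day 20. Chloroquine 30 mg/kg and vehicle-only groups served as controls.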

Plasmodium berghei [2] = test: Antimalarial activity against Plasmodium berghei infected in Swiss Webster mouse assessed as mouse survival rate at 0.3 mg/kg administered once daily via oral gavage for 4 consecutive days beginning 1 hr after infection measured on day 8 post infection relative to control; format: functional; outline: as §1
Plasmodium berghei [3] = test: Antimalarial activity against Plasmodium berghei infected in Swiss Webster mouse assessed as mouse survival rate at 0.3 mg/kg administered once daily via oral gavage for 4 consecutive days beginning 1 hr after infection measured on day 6 post infection relative to control; format: functional; outline: as §1
Plasmodium berghei [4] = test: Antimalarial activity against Plasmodium berghei infected in Swiss Webster mouse assessed as mouse survival rate at 1 mg/kg administered once daily via oral gavage for 4 consecutive days beginning 1 hr after infection measured on day 8 post infection relative to control; format: functional; outline: as §1
Lymphocyte [5] = test: Genotoxicity in human lymphocytes assessed as increase in frequency of micronucleated cells at 160 ug/mL after 28 hrs in absence of rat liver S9 fraction by micronucleus assay (reference value: 0.74%); format: toxicity, cell-based
Salmonella typhimurium [6] = test: Genotoxicity in Salmonella typhimurium TA98 assessed as number of revertants per plate at 15 ug/plate in absence of rat liver S9 fraction by Ames test (reference value: 14 +/- 6); format: toxicity; conditions: salmonella enterica subsp. enterica serovar typhimurium
Lymphocyte [7] = test: Genotoxicity in human lymphocytes assessed as replication index at 80 ug/mL after 3 hrs in absence of rat liver S9 fraction by micronucleus assay relative to control; format: toxicity, cell-based
Outline: (§2)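 Human lymphocytes exposed for 3 h with or without rat liver S9, or 28 h without S9, with 1% DMSO as vehicle control. Replication index = (binucleated + 2 × multinucleated cells)/total cells. Cytotoxicity (%) = 100 − (RI treated/RI vehicle) × 100.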

Salmonella typhimurium [8] = test: Genotoxicity in Salmonella typhimurium TA1537 assessed as number of revertants per plate at 15 ug/plate in presence of rat liver S9 fraction by Ames test (reference value: 11 +/- 4); format: toxicity; conditions: salmonella enterica subsp. enterica serovar typhimurium
Salmonella typhimurium [9] = test: Genotoxicity in Salmonella typhimurium TA100 assessed as number of revertants per plate at 5 ug/plate in presence of rat liver S9 fraction by Ames test (reference value: 141 +/- 1); format: toxicity; conditions: salmonella enterica subsp. enterica serovar typhimurium
Lymphocyte [10] = test: Genotoxicity in human lymphocytes assessed as increase in frequency of micronucleated cells at 80 ug/mL after 3 hrs in presence of rat liver S9 fraction by micronucleus assay (reference value: 0.63%); format: toxicity, cell-based; conditions: s9, 3 h
Lymphocyte [11] = test: Genotoxicity in human lymphocytes assessed as replication index at 80 ug/mL after 3 hrs in presence of rat liver S9 fraction by micronucleus assay relative to control; format: toxicity, cell-based; conditions: s9, 3 h; outline: as §2
Lymphocyte [12] = test: Genotoxicity in human lymphocytes assessed as increase in frequency of micronucleated cells at 160 ug/mL after 3 hrs in absence of rat liver S9 fraction by micronucleus assay (reference value: 0.99%); format: toxicity, cell-based
Lymphocyte [13] = test: Genotoxicity in human lymphocytes assessed as increase in frequency of micronucleated cells at 80 ug/mL after 28 hrs in absence of rat liver S9 fraction by micronucleus assay (reference value: 0.74%); format: toxicity, cell-based
Escherichia coli [14] = test: Genotoxicity in Escherichia coli WP2uvrA assessed as number of revertants per plate at 1500 ug/plate in absence of rat liver S9 fraction by Ames test (reference value: 45 +/- 9); format: toxicity
Salmonella typhimurium [15] = test: Genotoxicity in Salmonella typhimurium TA1537 assessed as number of revertants per plate at 5 ug/plate in presence of rat liver S9 fraction by Ames test (reference value: 11 +/- 4); format: toxicity; conditions: salmonella enterica subsp. enterica serovar typhimurium
Escherichia coli [16] = test: Genotoxicity in Escherichia coli WP2uvrA assessed as number of revertants per plate at 50 ug/plate in presence of rat liver S9 fraction by Ames test (reference value: 42 +/- 6); format: toxicity
Plasmodium falciparum = test: Antimalarial activity against intraerythrocytic stage of Plasmodium falciparum assessed as time required for maximal killing effect at 10 times IC50 preincubated for 24 hrs followed by [3H]-hypoxanthine addition measured after 24 hrs by scintillation counting method; format: functional
Outline: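 In vitro P. falciparum parasite reduction ratio assay run at 10×, 30× and 100× IC50. Derived parameters: lag phase (time to maximal killing), PRR (parasites killed per life cycle) and PCT99.9% (time to clear 99.9% of the initial parasite population).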

[17] = Volume of distribution at steady state in Beagle dog at 5 mg/kg, iv by HPLC/MS analysis; format: ADME, organism-based, Canis lupus familiaris; conditions: in vivo, read-out: Vdss
Salmonella typhimurium [18] = test: Genotoxicity in Salmonella typhimurium TA100 assessed as number of revertants per plate at 50 ug/plate in absence of rat liver S9 fraction by Ames test (reference value: 154 +/- 9); format: toxicity; conditions: salmonella enterica subsp. enterica serovar typhimurium
Salmonella typhimurium [19] = test: Genotoxicity in Salmonella typhimurium TA100 assessed as number of revertants per plate at 5 ug/plate in absence of rat liver S9 fraction by Ames test (reference value: 154 +/- 9); format: toxicity; conditions: salmonella enterica subsp. enterica serovar typhimurium
Escherichia coli [20] = test: Genotoxicity in Escherichia coli WP2uvrA assessed as number of revertants per plate at 5 ug/plate in presence of rat liver S9 fraction by Ames test (reference value: 42 +/- 6); format: toxicity
Salmonella typhimurium [21] = test: Genotoxicity in Salmonella typhimurium TA1535 assessed as number of revertants per plate at 150 ug/plate in absence of rat liver S9 fraction by Ames test (reference value: 10 +/- 3); format: toxicity; conditions: salmonella enterica subsp. enterica serovar typhimurium
Rattus norvegicus = test: Genotoxicity in rat assessed as change in polychromatic erythrocytes in bone marrow at 2000 mg/kg administered via oral gavage measured after 24 hrs post dose by micronucleus assay relative to control; format: toxicity, organism-based; conditions: in vivo
Salmonella typhimurium [22] = test: Genotoxicity in Salmonella typhimurium TA98 assessed as number of revertants per plate at 500 ug/plate in absence of rat liver S9 fraction by Ames test (reference value: 14 +/- 6); format: toxicity; conditions: salmonella enterica subsp. enterica serovar typhimurium
Escherichia coli [23] = test: Genotoxicity in Escherichia coli WP2uvrA assessed as number of revertants per plate at 500 ug/plate in presence of rat liver S9 fraction by Ames test (reference value: 42 +/- 6); format: toxicity
Lymphocyte [24] = test: Genotoxicity in human lymphocytes assessed as replication index at 160 ug/mL after 28 hrs in absence of rat liver S9 fraction by micronucleus assay relative to control; format: toxicity, cell-based; outline: as §2
Salmonella typhimurium [25] = test: Genotoxicity in Salmonella typhimurium TA100 assessed as number of revertants per plate at 15 ug/plate in presence of rat liver S9 fraction by Ames test (reference value: 141 +/- 1); format: toxicity; conditions: salmonella enterica subsp. enterica serovar typhimurium
Lymphocyte [26] = test: Genotoxicity in human lymphocytes assessed as increase in frequency of micronucleated cells at 355.15 ug/mL after 3 hrs in presence of rat liver S9 fraction by micronucleus assay (reference value: 0.63%); format: toxicity, cell-based; conditions: s9, 3 h
Plasmodium berghei [27] = test: Antimalarial activity against Plasmodium berghei infected in Swiss Webster mouse assessed as mouse survival rate at 11 mg/kg administered once daily via oral gavage for 4 consecutive days beginning 1 hr after infection measured on day 14 post infection relative to control; format: functional; outline: as §1

Cc1c(Oc2cnc(C(=O)NC(C)CO)cn2)ccc2c1B(O)OC2 (centres undefined)
survival at 0.3 mg/kg (Plasmodium berghei [1]): 20%
survival at 0.3 mg/kg (Plasmodium berghei [2]): 0%
survival at 0.3 mg/kg (Plasmodium berghei [3]): 20%
survival at 1 mg/kg (Plasmodium berghei [4]): 0%

Cc1c(Oc2cnc(C(=O)N3CC(C)(O)C3)cn2)ccc2c1B(O)OC2
Activity (Lymphocyte [5]): 0.89%
Activity (Salmonella typhimurium [6]): 15
Activity (Lymphocyte [7]): 3%
Activity (Salmonella typhimurium [8]): 9
Activity (Salmonella typhimurium [9]): 128
Activity (Lymphocyte [10]): 0.74%
Activity (Lymphocyte [11]): 1%
Activity (Lymphocyte [12]): 1.18%
Activity (Lymphocyte [13]): 1.28%
Activity (Escherichia coli [14]): 33
Activity (Salmonella typhimurium [15]): 22
Activity (Escherichia coli [16]): 44
Time (Plasmodium falciparum): 0 h
Vd [17]: 0.29 L/kg
Activity (Salmonella typhimurium [18]): 132
Activity (Salmonella typhimurium [19]): 152
Activity (Escherichia coli [20]): 37
Activity (Salmonella typhimurium [21]): 8
Activity (Rattus norvegicus): -4%
Activity (Salmonella typhimurium [22]): 10
Activity (Escherichia coli [23]): 35
Activity (Lymphocyte [24]): 13%
Activity (Salmonella typhimurium [25]): 149
Activity (Lymphocyte [26]): 0.73%

Cc1c(Oc2cnc(C(=O)N3CC(O)(C(C)C)C3)cn2)ccc2c1B(O)OC2
survival at 11 mg/kg (Plasmodium berghei [27]): 0%
